Among the data in ChEMBL document CHEMBL1123176, “Synthesis and antitumor activity of cyclophosphamide analogues. 4. Preparation, kinetic studies, and anticancer screening of "phenylketophosphamide" and similar compounds related to the cyclophosphamide metabolite aldophosphamide” (1986) are Survivors, ILS and T/C values, retold here.

Bounds are passed on as bounds.

Test [1] deals with Mus musculus. Nature of the test: Number of survivors on the toxicity day (day = 15) at a dose of 100x1 mg/kg. The test is classed as functional.
In test [2] the test system is Mus musculus. Briefly: Increased life span against L1210 lymphoid leukemia cells in male BDF1 mice at a dose of 100 mg/kg. It is filed as functional. The settings on record: for ILS at 100 mg/kg: Mus musculus, BDF1, L1210, dose 100 mg/kg. The gist of the method:
(§1)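 Male BDF1 mice, 6 weeks old, implanted ip with 1 × 10^5 L1210 lymphoid leukemia cells on day 0. Dosing was a single ip dose on day 2 in 10% Me2SO, except where noted: x7 schedules given ip on days 2 through 8; some arms given po; some arms in saline vehicle. Read-outs were % increased life span and survivors on day 60; some runs were duplicated.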

For test [3], the system named is Mus musculus. Briefly: Number of survivors on day 60 at a dose of 100 mg/kg; 0/7. It is filed as functional. In a few lines:
as §1

Test [4] relates to Mus musculus. Briefly: Increased life span against L1210 lymphoid leukemia cells in male BDF1 mice at a dose of 200 mg/kg. The test is classed as functional. The settings on record: for ILS at 200 mg/kg: Mus musculus, BDF1, L1210. In a few lines: as §1
In test [5] the test system is Mus musculus. Nature of the test: Number of survivors on day 60 at a dose of 200 mg/kg; 0/7. The test is classed as functional. The gist of the method:
as §1

Test [6] relates to Mus musculus. Briefly: Increased life span against L1210 lymphoid leukemia cells in male BDF1 mice at a dose of 400 mg/kg. It is filed as functional. The settings on record: for ILS at 400 mg/kg: Mus musculus, BDF1, L1210. The gist of the method: as §1
For test [7], the system named is Mus musculus. Nature of the test: Number of survivors on day 60 at a dose of 400 mg/kg; 0/7. It is filed as functional. In a few lines: as §1
For test [8], the system named is Mus musculus. Briefly: Number of survivors on day 60 at a dose of 400 mg/kg; 5/7. The test is classed as functional. In a few lines: as §1
For test [9], the system named is Mus musculus. Briefly: Compound was ested for antitumor activity against Lewis lung carcinoma cells implanted in female CD2F1 mice at a dose of 250x1 mg/kg. It is filed as functional.
Test [10] relates to Mus musculus. Briefly: Compound was ested for antitumor activity against Lewis lung carcinoma cells implanted in female CD2F1 mice at a dose of 500x1 mg/kg. The test is classed as functional.
Test [11] deals with Mus musculus. Briefly: Compound was ested for antitumor activity against Lewis lung carcinoma cells implanted in female CD2F1 mice at a dose of 62.5x1 mg/kg. The test is classed as functional.
Test [12] relates to Mus musculus. Briefly: Compound was ested for antitumor activity against Lewis lung carcinoma cells implanted in female CD2F1 mice at a dose of 125 x1 mg/kg. The test is classed as functional.
The test system of test [13] is Mus musculus. Nature of the test: Number of survivors on the toxicity day (day = 15) at a dose of 250x1 mg/kg; 6/6. The test is classed as functional.
Test [14] deals with Mus musculus. Briefly: Number of survivors on day 60 at a dose of 50 mg/kg; 0/7. The test is classed as functional. In a few lines: as §1
For test [15], the system named is Mus musculus. Briefly: Number of survivors on the toxicity day (day = 15) at a dose of 125 x1 mg/kg; 6/6. The test is classed as functional.
Test [16] concerns Mus musculus. Nature of the test: Increased life span against L1210 lymphoid leukemia cells in male BDF1 mice at a dose of 50 mg/kg. It is filed as functional. The gist of the method:
as §1

Test [17] relates to Mus musculus. Nature of the test: Number of survivors on the toxicity day (day = 15) at a dose of 500x1 mg/kg; 5/6. It is filed as functional.
Test [18] deals with Mus musculus. Nature of the test: Number of survivors on day 60 at a dose of 200 mg/kg; 1/7. The test is classed as functional. In a few lines:
as §1

Test [19] has as its system Mus musculus. Briefly: Number of survivors on the toxicity day (day = 15) at a dose of 62.5x1 mg/kg; 6/6. The test is classed as functional.
Test [20] has as its system Mus musculus. Nature of the test: Increased life span against L1210 lymphoid leukemia cells in male BDF1 mice at a dose of 5x7 mg/kg. It is filed as functional. The gist of the method: as §1
For test [21], the system named is Mus musculus. Nature of the test: Number of survivors on the toxicity day (day = 5) at a dose of 200x1 mg/kg; 5/6. The test is classed as functional.
In test [22] the test system is Mus musculus. Nature of the test: Increased life span against L1210 lymphoid leukemia cells in male BDF1 mice at a dose of 10x7 mg/kg. The test is classed as functional. In a few lines:
as §1

For test [23], the system named is Mus musculus. Nature of the test: Number of survivors on day 60 at a dose of 7.5 mg/kg; 0/7. The test is classed as functional. In a few lines: as §1
Test [24] relates to Mus musculus. Briefly: Compound was ested for antitumor activity against Lewis lung carcinoma cells implanted in CD2F1 female mice at a dose of 25x2 mg/kg. The test is classed as functional.
Test [25] deals with Mus musculus. Briefly: Compound was ested for antitumor activity against Lewis lung carcinoma cells implanted in male CD2F1 mice at a dose of 5x6 mg/kg. It is filed as functional.
Test [26] relates to Mus musculus. Briefly: Number of survivors on the toxicity day (day = 21) at a dose of 100x1 mg/kg; 5/7. The test is classed as functional.
The subject of test [27] is Mus musculus. Nature of the test: Number of survivors on day 60 at a dose of 25 mg/kg; 0/7. It is filed as functional. The gist of the method: as §1
In test [28] the test system is Mus musculus. Briefly: Compound was ested for antitumor activity against Lewis lung carcinoma cells implanted in female CD2F1 mice at a dose of 100x2 mg/kg. The test is classed as functional.
The subject of test [29] is Mus musculus. Nature of the test: Number of survivors on the toxicity day (day = 5) at a dose of 100x1 mg/kg; 6/6. The test is classed as functional.
Test [30] deals with Mus musculus. Nature of the test: Number of survivors on the toxicity day (day = 5) at a dose of 400x1 mg/kg; 5/6. The test is classed as functional.
Test [31] deals with Mus musculus. Briefly: Compound was ested for antitumor activity against Lewis lung carcinoma cells implanted in male CD2F1 mice at a dose of 100x2 mg/kg. The test is classed as functional.
For test [32], the system named is Mus musculus. Briefly: Number of survivors on the toxicity day (day = 5) at a dose of 50x1 mg/kg; 6/6. It is filed as functional.
In test [33] the test system is Mus musculus. Nature of the test: Increased life span against L1210 lymphoid leukemia cells in male BDF1 mice at a dose of 30 mg/kg. It is filed as functional. The gist of the method: as §1
The subject of test [34] is Mus musculus. Briefly: Compound was ested for antitumor activity against Lewis lung carcinoma cells implanted in female CD2F1 mice at a dose of 200x2 mg/kg; T=Toxic doxe. The test is classed as functional, organism-based.
Test [35] concerns Mus musculus. Nature of the test: Number of survivors on the toxicity day (day = 5) at a dose of 200x1 mg/kg; 6/6. The test is classed as functional.
For test [36], the system named is Mus musculus. Nature of the test: Compound was ested for antitumor activity against Lewis lung carcinoma cells implanted in male CD2F1 mice at a dose of 200x2 mg/kg. It is filed as functional.
Test [37] concerns Mus musculus. Briefly: Compound was ested for antitumor activity against Lewis lung carcinoma cells implanted in male C57BL mice at a dose of 100 mg/kg. It is filed as functional.
Test [38] concerns Mus musculus. Nature of the test: Number of survivors on the toxicity day (day = 5) at a dose of 25x1 mg/kg; 5/6. It is filed as functional.
Test [39] has as its system Mus musculus. Nature of the test: Compound was ested for antitumor activity against Lewis lung carcinoma cells implanted in female CD2F1 mice at a dose of 50x2 mg/kg. It is filed as functional.
Test [40] relates to Mus musculus. Nature of the test: Increased life span against L1210 lymphoid leukemia cells in male BDF1 mice at a dose of 7.5 mg/kg. The test is classed as functional. In a few lines:
as §1

Test [41] has as its system Mus musculus. Nature of the test: Increased life span against L1210 lymphoid leukemia cells in male BDF1 mice at a dose of 15 mg/kg. It is filed as functional. In a few lines: as §1
For test [42], the system named is Mus musculus. Nature of the test: Increased life span against L1210 lymphoid leukemia cells in male BDF1 mice at a dose of 25 mg/kg. The test is classed as functional. In a few lines:
as §1

Test [43] relates to Mus musculus. Nature of the test: Compound was ested for antitumor activity against Lewis lung carcinoma cells implanted in male CD2F1 mice at a dose of 400x2 mg/kg; Toxic doxe. The test is classed as functional, organism-based.
The test system of test [44] is Mus musculus. Briefly: Increased life span against L1210 lymphoid leukemia cells in male BDF1 mice at a dose of 20x7 mg/kg. It is filed as functional. In a few lines:
as §1

For test [45], the system named is Mus musculus. Nature of the test: Number of survivors on day 60 at a dose of 5 x 7 ip administration day 2 through day. It is filed as functional. The gist of the method: as §1
Test [46] concerns Mus musculus. Briefly: Number of survivors on day 60 at a dose of 400 mg/kg; 7/7. The test is classed as functional. In a few lines:
as §1

Regarding `O=P1(N(CCCl)CCCl)NCCCO1` (stereo unspecified) [CYCLOPHOSPHAMIDE ANHYDROUS], the Survivors with Mus musculus [1] came out at 7; in the test on Mus musculus [3], 0. In the test on Mus musculus [2], the ILS at 100 mg/kg was determined as 59.6%. Further, the ILS with Mus musculus [2] (dose 100 mg/kg) was determined as 52.9%. Further, the ILS at 200 mg/kg with Mus musculus [4] was above 423%.

For the molecule `O=C(CCOP(=O)(NCCCl)N(CCCl)CCCl)c1ccccc1` (stereo unspecified), the Survivors in the test on Mus musculus [5], with Mus musculus [3] and in the test on Mus musculus [7] was 0 each time. Further, in the test with Mus musculus [2], the ILS at 100 mg/kg was 29.9%. Also, the ILS at 400 mg/kg in the test with Mus musculus [6] is -19.7%. The ILS at 200 mg/kg in the test with Mus musculus [4] is 60.6%.

With `O=C(CCOP(=O)(NCCCl)NCCCl)c1ccccc1`, the Survivors with Mus musculus [8] stood at 5; in the test with Mus musculus [13], 6; in the test with Mus musculus [14], 0; in the test on Mus musculus [15], 6; with Mus musculus [3] it was 0; in the test on Mus musculus [17], 5. The Survivors in the test on Mus musculus [18] is recorded as 1; with Mus musculus [19], 6. Moreover, the T/C (as a rule, the ratio of treated to control) with Mus musculus [9] amounted to 165%; with Mus musculus [10], 291%; with Mus musculus [11], 117%; in the test with Mus musculus [12], 138%. In the test with Mus musculus [2], the ILS at 100 mg/kg is 51.7%. Further, the ILS at 50 mg/kg in the test on Mus musculus [16] was determined as 20.2%. Further, the ILS at 400 mg/kg in the test on Mus musculus [6] was above 443%.

On to `NP(=O)(OCCC(=O)c1ccccc1)N(CCCl)CCCl` (stereo unspecified), for which the values for the ILS in the test on Mus musculus [20], with Mus musculus [22] and with Mus musculus [44] were 20.6, 29.7 and 58.8, respectively. Also, the Survivors with Mus musculus [21] is 5; in the test with Mus musculus [23] it was 0; with Mus musculus [26] it was 5; in the test with Mus musculus [27] it was 0; in the test on Mus musculus [29], 6; with Mus musculus [14] it was 0. In addition, the Survivors was found to be 5 in the test on Mus musculus [30]; 6 in the test with Mus musculus [32]; 6 with Mus musculus [35]; 5 in the test with Mus musculus [38]; 0 in the test with Mus musculus [45]. Moreover, the T/C in the test with Mus musculus [24] was 163%; in the test with Mus musculus [25], 106%; with Mus musculus [28], 92%; in the test with Mus musculus [31], 221%; in the test on Mus musculus [34] it was “Toxic”; in the test with Mus musculus [36], 89%. Besides, the T/C in the test with Mus musculus [37] was 63%; with Mus musculus [39], 223%; with Mus musculus [43], “Toxic”. Moreover, the ILS at 100 mg/kg in the test with Mus musculus [2] is -34%. Also, the ILS at 30 mg/kg in the test with Mus musculus [33] stood at 35.1%. Also, in the test with Mus musculus [16], the ILS at 50 mg/kg amounted to 43.9%. Also, in the test on Mus musculus [40], the ILS at 7.5 mg/kg was 10.7%. The ILS at 15 mg/kg in the test with Mus musculus [41] is 16.3%. In the test on Mus musculus [42], the ILS at 25 mg/kg was found to be 22.9%.

In the case of `O=P1(NCCCl)OCCCN1CCCl` (stereo unspecified) [IFOSFAMIDE], the Survivors in the test with Mus musculus [5] was 0; in the test with Mus musculus [46] it was 7; in the test on Mus musculus [14] it was 0; in the test with Mus musculus [3] it was 0. The ILS in the test with Mus musculus [6] is on record as above 617; in the test on Mus musculus [4], 99.8.
